# Compound activity deposited in PubChem BioAssay by Sanford-Burnham Center for Chemical Genomics.
# Sampled rows, rich in hits. Any-hit rate of the full collection: about 3.9%.
# tim10-1 inh – tim10-1 yeast growth inhibition | S. cerevisiae tim10-1 ts strain growth, BacTiter-Glo, 24 h | inhibition, % at 20 µM | actives 2.2% (n = 330,000);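 active = inhibition of at least 40%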;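 also: mutant grown at 25 °C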
# TIM10 inh – growth inhibitors of TIM10 yeast strain | S. cerevisiae TIM10 strain growth, BacTiter-Glo luminescence, 24 h | inhibition, % at 10 µM | actives 1.4% (n = 330,000) | AID 463195;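 active = inhibition of 40% or more at the single tested concentration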;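 also: wild-type TIM10 isogenic control strain grown at permissive 25 °C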
# CHOP UPR activ – apoptotic UPR (CHOP) activation; CHO-CHOP luciferase reporter, luminescence; percent of tunicamycin response over DMSO baseline; activation, % at 10 µM; actives 0.34% (n = 330,000); AID 449763;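 active = at 10 µM dose, activation of 40% or more, normalized to positive control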
#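 System: CHO-CHOP luciferase reporter cell line | Buffer or medium: F12 medium containing 10% fetal bovine serum | Doses: One dose, 10 µM in 0.5% DMSO | Times: 6 h compound exposure at 37 °C after overnight seeding | Signal: Luciferase luminescence | Read-out: % activation vs tunicamycin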
# UPR XBP1 act – activators of adaptive arm of unfolded protein response (XBP1) | CHO-XBP1 luciferase reporter, IRE1-XBP1 UPR activation, luminescence; percent of tunicamycin response, DMSO as zero | activation, % at 20 µM | actives 0.33% (n = 330,000);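 active = versus positive control, 20 µM dose yields 30% or more activation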
#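 Material: IRE1-XBP1 luciferase reporter CHO line / Quantity: one thousand reporter cells per well / Buffer or medium: F12 with 10% serum / Compound: 20 µM single concentration, DMSO 1% / Times: 6 h treatment, 37 °C / Detection: Steady-Glo luciferase glow luminescence, 10 min after reagent addition / Benchmarks: tunicamycin high, DMSO low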
# tim23-1 inh – growth inhibitors of tim23-1 mutant yeast | S. cerevisiae tim23-1 growth, BacTiter-Glo luminescence, 24 h | inhibition, % at 20 µM | actives 1.3% (n = 330,000) | AID 463212;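 active = growth inhibition of the mutant yeast at or above 50%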;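 also: temperature-sensitive mutant grown at 25 °C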
# TIM10 conf – confirmation of TIM10 yeast growth inhibitors | shares compounds with TIM10 inh | actives 63% (n = 4,600) | S. cerevisiae tim10 strain growth, BacTiter-Glo luminescence, 24 h | inhibition, % at 10 µM | AID 463215;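 active = inhibition of yeast growth at or above a set limit in either of two replicates at 10 µM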; also: this counterscreen used the strain with wild-type TIM10
# Hits are given with their value; i = inactive; nt = no result shown.
SMILES,tim10-1 inh,TIM10 inh,CHOP UPR activ,UPR XBP1 act,tim23-1 inh,TIM10 conf
CNC(=S)N/N=C/c1ccc(-c2ccc(Cl)c([N+](=O)[O-])c2)o1,i,i,i,i,i,nt
O=C(c1ccc(COc2ccc(Cl)cc2)cc1)N1CCCCC1,i,i,i,i,i,nt
Cc1ccc2nc(-c3ccc(N4C(=O)CC(N5CCC(C(N)=O)CC5)C4=O)cc3)sc2c1 (centres undefined),i,42,i,i,i,57
CCC(=O)NCc1csc(-c2cccs2)n1,i,i,i,i,i,nt
Fc1cc(Br)ccc1COc1ccc(-c2nnco2)cc1,i,i,i,i,i,nt
O=C(COC(=O)C1(c2ccc(F)cc2)CCCC1)Nc1ncc(C(F)(F)F)cc1Cl,i,i,i,i,i,nt
CN(CC(=O)Nc1ccccc1Cl)C(=O)Cn1cnc2ccccc2c1=O,i,i,i,i,i,nt
COc1ccc(Nc2nc(OC)nc(OC)n2)cc1,i,i,i,i,i,nt
CCOc1ccc(N(C)C(=O)CCc2nnc3ccc(NCc4ccco4)nn23)cc1,i,i,i,i,i,nt
CC(=O)Nc1ccc(NC(=O)c2cccc3ccccc23)cc1,i,i,i,i,i,nt
COc1cc(C(C)=O)ccc1OCC(O)CN1CCN(c2c(C)cccc2C)CC1 (centres undefined),i,96.7,i,i,i,i
CC1CCCC(NC(=O)COC(=O)c2ccc([N+](=O)[O-])s2)C1C (centres undefined),i,62,i,i,i,61
Cc1ccc(N=Cc2c(O)n(-c3nccs3)c(=O)c3ccccc23)cc1,i,41,i,i,i,i
Brc1ccc(Nc2nc(-c3cccnc3)cs2)cc1,i,i,i,i,i,nt
Cc1cc(C)cc(C(=O)/C=C2\NC(=O)CS2)c1,i,49.6,i,i,i,33.8
CC(C)C(c1nnnn1Cc1ccco1)N1CCN(c2nc3ccccc3s2)CC1 (centres undefined),i,45,i,i,i,i
O=[N+]([O-])c1ccc(N/N=C/c2cccnc2)cc1,i,41.8,i,i,i,i
CCOc1ccc(C(=O)Nc2cc(-c3nc4ccccc4[nH]3)ccc2C)cc1[N+](=O)[O-],i,i,i,i,i,nt
CS(=O)(=O)c1nc(-c2ccccc2)cc(C(F)(F)F)n1,i,45,i,i,i,i
CC1(C(=O)OCC(=O)Nc2ccc3ccccc3c2)CC1(Cl)Cl (centres undefined),i,48,i,i,i,32
O=C(Cc1cccc([N+](=O)[O-])c1)Nc1ccc(C(=O)N2CCCCC2)cc1,i,i,i,i,i,nt
Brc1ccc2[nH]c3c(N4CCc5ccccc5C4)ncnc3c2c1,i,43,i,i,i,i
CCN(CC(=O)Nc1cc(Cl)ccc1C)C(=O)C1COc2ccccc2O1 (centres undefined),i,i,i,i,i,nt
O=C(COc1cccc(OC(F)F)c1)Nc1ccc(SC(F)F)cc1,i,50,i,i,i,39
N#Cc1cccc(S(=O)(=O)NNC(=O)C23CC4CC(CC(C4)C2)C3)c1,i,i,i,i,i,nt
SMILES,tim10-1 inh,TIM10 inh,CHOP UPR activ,UPR XBP1 act,tim23-1 inh,TIM10 conf
CCN(CC)S(=O)(=O)c1ccc(OC(C)C)c(NC(=O)c2c3c(nc4ccccc24)CCN(Cc2ccccc2)C3)c1,i,i,i,i,i,nt
Cc1ccc(Cn2cnc3ccccc32)cc1C,i,40,i,i,i,i
CC(=O)c1cccc(NC(=S)NCCCCc2ccccc2)c1,i,41,i,i,i,i
CC(=O)Nc1ccc(OCC(O)Cn2cncn2)cc1 (centres undefined),i,i,i,i,i,nt
CCOc1ccc(CN(C)C(=O)CCc2ccc(S(=O)(=O)N3CCCCCC3)cc2)cc1,i,i,i,i,i,nt
O=C(Nc1ccc(Cl)cc1)N1CCC(c2nc(-c3ccc(F)cc3)no2)CC1,i,48.4,i,i,i,i
O=C(COc1ccc(Cl)cc1)Nc1ccc2c(c1)CCC2,i,41,i,i,i,i
CC(C)Cn1cc(C(=O)N2CCN(c3ccccn3)CC2)c2c3ccccc3n(C)c2c1=O,i,44.5,i,i,i,i
CCC(=O)N1CCN(c2cc(N3CCN(C)CC3)c(F)cc2[N+](=O)[O-])CC1,i,i,i,i,i,nt
CC(C)(C)c1ccc(C(=O)N2CCN(C(=O)c3cccs3)CC2)cc1,i,i,i,i,i,nt
Cc1ccc(-c2noc(CSc3nnc(-c4ccncc4)n3-c3ccc(C)cc3)n2)cc1,i,43,i,i,i,39
COCC(C)n1c(C)cc(C(=O)COC(=O)c2c(C)nn(-c3ccccc3)c2C)c1C (centres undefined),i,43,i,i,i,i
CCN1C(=O)/C(=C/c2ccc(C)s2)NC1=S,i,41,i,i,i,i
CC1=NOC(=O)/C1=C\c1ccc(-c2ccc(Br)cc2C(=O)O)o1,i,i,i,i,i,nt
O=C1CCC(C(=O)OCC(=O)N2N=C3/C(=C/c4ccccc4)CCCC3C2c2ccccc2)N1 (centres undefined),i,42,i,i,i,i
O=C(/C=C/c1ccccc1)NNC(=O)c1cccc(Cl)c1,i,i,i,i,i,nt
COc1ccccc1NC(=O)CSc1nnc(C)s1,i,i,i,i,i,nt
S=C(NCc1cccs1)Nc1cccc2ccccc12,i,i,i,i,i,nt
Cn1c(=O)c2sccc2n(Cc2ccccc2)c1=O,i,i,i,i,i,nt
COC(=O)C(Cc1ccccc1)NC(=O)CCNC(=O)c1ccc(Br)cc1 (centres undefined),i,i,i,i,i,nt
COc1ccccc1C(=O)N(C)c1nnc(-c2ccccc2)s1,i,i,i,i,i,nt
CC1CC1C(=O)Nc1ccc(-c2ccccc2)cc1 (centres undefined),i,43,i,i,i,36
O=c1c2ccccc2c(C=Nc2ccccc2O)c(O)n1-c1nccs1,i,i,i,i,i,nt
N=c1oc2ccccc2cc1C(=O)Nc1cccc(F)c1,i,40,i,i,i,i
CC(=O)c1c(C)[nH]c(C(=O)Nc2nccs2)c1C,i,i,i,i,i,nt
COc1cc(OC)c(C2NC(=O)CCC2[N+](=O)[O-])cc1OC (centres undefined),i,i,i,i,i,nt
COc1ccc(NC(C)C(=O)Nc2cc(C(F)(F)F)ccc2N2CCOCC2)c(OC)c1 (centres undefined),i,40.6,i,i,i,i
O=S(=O)(NCc1ccc2c(c1)OCO2)c1ccc2oc3ccccc3c2c1,i,48.5,i,i,i,35.3
C#CCOCCOCCOCCNc1nc(N2CCN(C(=O)[C@H](CCCCN)n3cc([C@@H](N)CO)nn3)CC2)nc(N2CCN(C(=O)[C@H](Cc3cc4ccccc4[nH]3)n3cc([C@@H](N)CC(C)C)nn3)CC2)n1,i,94.2,i,i,i,i
